Assay outcomes from PubChem.
Rows were chosen to be rich in hits. Some 2.1% of all compounds tested hit in one or more screens of this group.
RTF Ca sens act: cardiac RTF calcium sensitivity activators, primary screen, biochemical, IANBD-TnC fluorescence, EC20 calcium | Troponin I, cardiac muscle (Homo sapiens) + Troponin T, cardiac muscle (Homo sapiens) + … | IANBD-labeled TnC RTF fluorescence at EC20 calcium; 0% EC20 calcium, 100% full calcium | activation, % at 7.2 µM | actives 0.24% (n = 340,000) | AID 493008, 2010;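 active = activation above the mean over all tested compounds plus 3 SD, cut at about 30% in these data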;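 also: rise in fluorescence read as greater calcium sensitivity of cardiac thin filaments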
Efflux pump inh: inhibitors of Candida efflux pumps in yeast, primary screen, S. cerevisiae, Nile Red, multiplex. inhibition, % at 10 µM. actives 0.44% (n = 330,000). AID 485275, 2010. S. cerevisiae Candida pump triplex;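 active = plate passing quality check with inhibition over a set limit, or well fluorescence over plate mean plus 4 SD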;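 also: Nile Red retained in pooled yeast measured as flow cytometry median fluorescence; 0% = buffer negative control and 100% = Enniatin B positive control; higher means more Nile Red kept so more efflux inhibition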
SUMO Mot1 rescue: yeast Mot1-301 growth rescue at high temperature, primary screen, SUMOylation pathway inhibitor project, S. cerevisiae, ATP luminescence, 38.5C; S. cerevisiae Mot1-301 growth rescue; percent above DMSO median, 100 means doubled; AID 2716, 2010; actives 1% (n = 320,000); growth rescue, % at 18.8 µM;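 active = every valid replicate shows activation above 250% relative to neutral control wells; inactive = the rest, any valid replicate at or below 250%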;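 also: OY570 slx delta 5 strain wells were the positive control but not used for scaling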
RTF Ca sens inh: cardiac RTF calcium sensitivity inhibitors, primary screen, biochemical, IANBD-TnC fluorescence, EC70 calcium; Troponin I, cardiac muscle (Homo sapiens) + Troponin T, cardiac muscle (Homo sapiens) + …; IANBD-labeled cardiac RTF, Ca2+ fluorescence; inhibition, % at 7.15 µM; actives 0.12% (n = 340,000); AID 493244, 2011;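 active = inhibition above the mean inhibition of all tested compounds plus 3 SD, cut at about 17% in these data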;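 also: assay run at fixed EC70 calcium of 1.6 mM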
UCH37 inh: inhibitors of human UCH37 deubiquitinase, primary screen, biochemical, Ub-AMC cleavage, fluorescence; actives 0.33% (n = 330,000); Ubiquitin carboxyl-terminal hydrolase isozyme L5 (Homo sapiens), Q9Y5K5; purified proteasome/UCH37; inhibition, % (test concentration not listed);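 active = mean inhibition over replicate wells above about 20%, limit read from the data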;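 also: 0% = compound-free wells with enzyme and 100% = wells lacking proteasome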
Target sequence (Q9Y5K5 whole entry, looked up): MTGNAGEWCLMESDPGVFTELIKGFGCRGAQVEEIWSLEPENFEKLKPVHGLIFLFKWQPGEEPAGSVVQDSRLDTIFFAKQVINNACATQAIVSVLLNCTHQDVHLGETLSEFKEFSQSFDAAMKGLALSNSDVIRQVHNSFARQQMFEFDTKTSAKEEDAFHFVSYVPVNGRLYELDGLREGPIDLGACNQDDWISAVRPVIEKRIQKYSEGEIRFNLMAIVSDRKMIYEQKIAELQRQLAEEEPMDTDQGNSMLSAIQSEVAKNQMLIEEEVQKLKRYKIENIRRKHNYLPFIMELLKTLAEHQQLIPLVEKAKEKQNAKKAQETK
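System: Proteasome-associated human UCH37 deubiquitinase; Input: 0.15 nM proteasome in added enzyme buffer; Also added: Ub-AMC substrate from 1 µM stock; Incubation: 30 min compound-proteasome preincubation then 25 min substrate reaction, room temperature; Detection: fluorescence, ex 355 nm, em 460 nm; Read-out: % inhibition of Ub-AMC cleavage fluorescence; Benchmarks: no-proteasome and no-compound wells.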
ARNT TACC3 PPI: disruptors of ARNT/TACC3 protein interaction, primary screen, biochemical, AlphaScreen, single concentration; AlphaScreen His-ARNT PAS-B/GST-TACC3 binding, luminescence; TACC3 fragment carries E629A point mutation; Transforming acidic coiled-coil-containing protein 3 (Homo sapiens), Q9Y6A5; actives 0.66% (n = 390,000); inhibition, % at 9.99 µM; AID 623870, 2012;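 active = mean inhibition of replicates at least 50% and at least half of replicates each reaching 50%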;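 also: 0% = complete ARNT plus TACC3 wells and 100% = ARNT alone without TACC3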
Yeast Mot1 SUMO: growth restoration of Mot1-301 yeast on galactose, dose response, SUMO pathway inhibitor project, whole organism, S. cerevisiae, ATP luminescence, cherry-picked samples | shares compounds with SUMO Mot1 rescue | S. cerevisiae Mot1-301 galactose growth, 24 h; -100 = growth of slx-deleted rescue strain | growth activity, percent, % at 42 µM | 2,300 tested, under 10 active | AID 493004, 2010;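 active = Signal drops as the depositor expects, and the fitted half-maximal dose is no more than ten times the top valid tested dose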;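 also: more negative values mean stronger growth rescue toward the control strain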
The depositor's hits bear a star; . = no result shown; + = active, no number.

SMILES	RTF Ca sens act	Efflux pump inh	SUMO Mot1 rescue	RTF Ca sens inh	UCH37 inh	ARNT TACC3 PPI	Yeast Mot1 SUMO
N=c1oc2ccc(Br)cc2cc1C(=O)NCc1ccc(F)cc1	-3	0	-15	1	7	-4	.
COc1cccc(C=Nn2nnnc2N)c1	.	.	.	.	-9	.	.
CCc1noc(C)c1C(=O)Nc1nc(-c2ccc(F)cc2)c(C)s1	-6	0	634*	2	3	-5	0
COc1cc(C=NNC(=O)CNC(=O)c2cccc([N+](=O)[O-])c2)ccc1O	.	.	.	.	1	.	.
COC(=O)NN=Cc1cccc(OC(=O)c2cccs2)c1	.	.	.	.	5	.	.
COCCn1c(SCC(=O)NCc2cccs2)nnc1-c1ccc(OC)cc1	0	0	916*	4	-1	-2	-1
CN(C)c1ccc(NC(=NS(=O)(=O)c2cccs2)c2ccccc2)cc1	.	.	.	.	7	.	.
O=C(O)c1cccc(N2C(=O)C3C4C=CC(C4=C(c4ccccc4)c4ccccc4)C3C2=O)c1 (stereo not drawn)	.	0	599*	.	6	.	0
O=C(c1ccco1)N1CCN(C2CC(=O)N(c3ccc(F)c(Cl)c3)C2=O)CC1 (stereo not drawn)	-4	0	551*	-8	0	-3	-1
CCCCCOC(=O)C1=C(C)N(C)C(=O)NC1c1cc(Br)c(O)c(OC)c1 (stereo not drawn)	-2	0	879*	0	3	10	0
CCCCCC(=O)Nc1ccc(-c2csc(N)n2)cc1	4	0	471*	-4	2	-5	-1
O=S(=O)(c1cc(Cl)ccc1Cl)N1CCN2CCCC2C1 (stereo not drawn)	-2	0	-32	-7	3	16	.
Cc1ccc(C(=O)NC(Cc2c[nH]c3ccccc23)C(=O)O)o1 (stereo not drawn)	5	0	+	4	5	2	0
CN(C)CCNC(=O)c1scc2c1CCCC2	-1	0	824*	4	6	0	0
COc1ccc(/C=N\NC(=O)c2cc(OCC(F)(F)F)ccc2OCC(F)(F)F)cc1	1	0	797*	-5	.	-4	0
CCOC(=O)c1cc2c(c(-c3cccc(-c4cccc(OC)c4)c3)n1)[C@H](CCO)N(S(=O)C(C)(C)C)C2 (stereo partly drawn)	.	.	.	.	.	-6	.
CCCSc1nc(=O)n2cccc(C)c2n1	5	0	626*	-3	1	3	1
COc1ccc2c(c1)OC[C@H]1[C@H]2N2C(=O)c3ccccc3NC(=O)[C@@]2(C)[C@H]1c1ccccc1	10	0	640*	-13	.	-10	2
Cc1ccccc1NN=Cc1sc(=O)n(Cc2cccc(C(=O)O)c2)c1Cl	.	.	.	.	14	.	.
O=C(NC(=S)NNC(=O)c1ccccc1O)c1cccc([N+](=O)[O-])c1	0	0	368*	-6	8	77*	0
CCN(C(=O)Cn1nc(C)c([N+](=O)[O-])c1C)c1c(N)n(Cc2ccccc2)c(=O)[nH]c1=O	0	0	376*	-8	0	2	1
CCOC(=O)c1ccccc1NC(=O)COC(=O)C1CC(=O)N(c2ccc3c(c2)OCCO3)C1 (stereo not drawn)	-5	0	-12	7	3	2	.
O=C(N[C@H]1CC[C@@H](CCn2cc(C3CC3)nn2)O[C@@H]1CO)c1cccnc1	.	.	.	.	.	-18	.
Cn1c(-c2ccc3c(c2)OCO3)cnc1NCc1ccccc1	-5	0	-1	-3	-2	9	.
COc1cccc(C=Nn2c(-c3ccco3)nc3ccccc3c2=O)c1	.	.	.	.	7	.	.
SMILES	RTF Ca sens act	Efflux pump inh	SUMO Mot1 rescue	RTF Ca sens inh	UCH37 inh	ARNT TACC3 PPI	Yeast Mot1 SUMO
CCCCOc1ccc(C(=O)Nc2ccc(CN3CCOCC3)cc2)cc1	0	0	362*	5	6	10	0
COc1cc(CN2CCN(c3ncccn3)CC2)cc(OC)c1	-1	0	534*	-10	0	-10	0
COc1ccc(C(=NNc2ccccc2C(=O)O)c2ccccc2)cc1	.	.	.	.	7	.	.
O=C(NN=Cc1ccc(C(F)(F)F)cc1)c1ccc(O)cc1	.	.	.	.	5	.	.
CCn1cc(C(=O)N(C)c2ccc(OC)cc2OC)c2cc(OC)c(OC)cc2c1=O	3	0	415*	-2	4	-3	0
COc1cc(C(=O)NCCOc2ccccc2)cc(OC)c1OC	-3	0	-3	-9	3	11	.
CCCCn1c(N)c(N(CCOC)C(=O)COC(=O)COc2c(C)cccc2C)c(=O)[nH]c1=O	-2	0	1	-8	1	-5	.
Cc1c(C(=O)Nc2cccc(F)c2)cnn1-c1ccccc1	-4	0	805*	3	2	8	-1
CCN1CCCC1CN(Cc1cc2ccc(C)cc2[nH]c1=O)C(=S)Nc1ccc(OC)cc1OC (stereo not drawn)	8	0	562*	12	0	.	0
CN(C(=O)C1CCCO1)c1nnc(-c2cnccn2)s1 (stereo not drawn)	-7	0	519*	-5	-2	-1	0
Cc1cccc(N2CN=c3s/c(=C\c4ccccn4)c(=O)n3C2)c1	1	0	441*	0	.	-3	0
O=C(CSc1nc2ccc(Cl)cc2[nH]1)NCc1ccco1	4	0	358*	-15	.	1	0
CN(C)c1ccc(C=NNC(=O)CNC(=O)c2ccncc2)cc1	.	.	.	.	-42	.	.
Cc1[nH]c(=O)[nH]c(=O)c1/C=N\NC(=O)CCc1ccc(OC(C)C)cc1	.	0	16	.	.	.	.
c1cnc2nc3c4ccccc4c4ccccc4c3nc2c1	-6	.	.	3	2	4	.
CCCOc1ccc(C=NO)cc1	.	.	.	.	2	.	.
CCN(C(=S)NCCOC)c1cccc2ccccc12	0	0	418*	-6	0	3	1
COc1cc(CN(C)C(C)C(=O)Nc2ccc([N+](=O)[O-])cc2Cl)ccc1OC(F)F (stereo not drawn)	2	0	-6	2	3	5	.
Cn1c(N=Cc2c[nH]c3ccccc23)nc2ccccc21	.	.	.	.	-2	.	.
